This is an account of results in ChEMBL document CHEMBL1128520, “Synthesis of (dialkylamino)alkyl-disubstituted pyrimido[5,6,1- de]acridines, a novel group of anticancer agents active on a multidrug resistant cell line” (J Med Chem, 1995).

Each structure is given as a SMILES string.

Data set [1] has as its system LoVo. Put plainly: The compound was tested in vitro for cytotoxic activity against sensitive LoVo human colon adenocarcinoma cell line. It counts as functional, cell-based. The method, boiled down: (§1)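 LoVo and doxorubicin-resistant LoVo/Dx monolayers grown in Ham's F-12 with 10% fetal calf serum, penicillin/streptomycin, L-glutamine and MEM vitamins, 37 °C, 5% CO2. Log-phase cells seeded at 0.02×10^6 cells/mL. Exposure 72 h. Growth measured by cellular protein content. EC50 is the concentration giving 50% growth inhibition. At least five runs, mean ± SEM.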

Another data set has as its system L1210. The data set is described as follows: The compound was tested in vitro for cytotoxic activity against L1210 Murine leukemia cell line. It counts as functional, cell-based. The settings on record: Mus musculus. The method, boiled down:
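Murine L1210 leukemia cells grown in suspension in RPMI 1640 with 5% fetal calf serum and penicillin/streptomycin, 37 °C, 5% CO2, passaged every 2–3 days. Log-phase cells seeded at 0.05×10^6 cells/mL. Exposure 48 h. Growth read by cellular protein content. EC50 is the concentration giving 50% growth inhibition. At least five runs, mean ± SEM.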

Data set [2] can be described thus: Resistance Index is the ratio of EC50 of LoVo/Dx cell line and EC50 of LoVo cell line. It counts as functional.
Data set [3] relates to LoVo. Put plainly: The compound was tested in vitro for cytotoxic activity against Doxorubicin resistant LoVo/Dx human colon adenocarcinoma cell line. It counts as functional, cell-based. The method, boiled down:
as §1

Data set [4] relates to Mus musculus. Put plainly: The compound was tested for anti tumor activity against P388 Murine Leukemia (%T/C = ratio of survival time of the treated to the control mice) at 0.19 mg/kg. In kind it is functional. In outline:
(§2)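 P388 leukemia cells, 10^6 per mouse, given ip on day 0 to (BALB/c × DBA/2) F1 hybrid mice; line kept by ip passage in DBA/2 mice. Groups of 6 treated and 12 control mice. %T/C = mean survival time of treated / control × 100; ≥125 taken as significant.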

For data set [5], the system named is Mus musculus. Put plainly: The compound was tested for anti tumor activity against P388 Murine Leukemia (%T/C = ratio of survival time of the treated to the control mice) at 1.56 mg/kg. In kind it is functional. The method, boiled down: as §2
The species named for data set [6] is Mus musculus. The data set is described as follows: The compound was tested for toxicity (number of toxic deaths/total number of mice 7 days after the day 5 injection); 0/6. It counts as organism-based. The following applies: in vivo, 168 h.
Data set [7] relates to Mus musculus. The data set is described as follows: The compound was tested for anti tumor activity against P388 Murine Leukemia (%T/C = ratio of survival time of the treated to the control mice) at 0.78 mg/kg. It counts as functional. The method, boiled down:
as §2

For data set [8], the system named is Mus musculus. Put plainly: The compound was tested for anti tumor activity against P388 Murine Leukemia (%T/C = ratio of survival time of the treated to the control mice) at 3.12 mg/kg. In kind it is functional. In outline: as §2
Data set [9] is filed under the species Mus musculus. The data set is described as follows: The compound was tested for toxicity (number of toxic deaths/total number of mice 7 days after the day 5 injection); 6/6. It counts as organism-based. The following applies: in vivo, 168 h.
For data set [10], the system named is Mus musculus. The data set is described as follows: The compound was tested for anti tumor activity against P388 Murine Leukemia (%T/C = ratio of survival time of the treated to the control mice) at 0.39 mg/kg. In kind it is functional. The method, boiled down: as §2
For data set [11], the species on record is Mus musculus. Put plainly: The compound was tested for toxicity (number of toxic deaths/total number of mice 7 days after the day 5 injection); 1/6. The settings on record: in vivo, 168 h. In kind it is organism-based.

What is called EC50 is the midpoint of the concentration-response curve. Read a high EC50 as weaker potency. For the compound `Cl.O=C1c2ccccc2C(=O)c2c(NCCNCCO)ccc(NCCNCCO)c21`, the EC50 worked out at 640 nM in the data set with LoVo [1], 350 nM in the data set with L1210 and 36800 nM in the data set with LoVo [3]. In addition, in data set [2], the Resistance index is listed as 57.5.
For `CN(C)CCn1c(=O)c2ccc(NCCN3CCNCC3)c3c(=O)c4ccccc4n(c1=O)c23.Cl`, in that order: 850 nM, 210 nM, 1000 nM and 1.2.
`CCN(CC)CCNc1ccc2c(=O)n(CCN(C)C)c(=O)n3c4ccccc4c(=O)c1c23.Cl`: the concentration for a half-maximal effect (EC50) amounted to 52 nM with LoVo [1], 52 nM in the data set on L1210 and 100 nM with LoVo [3]. Also, the Resistance index in data set [2] was found to be 1.9.
For orientation: T/C means the result in the treated group divided by that in the control group, in per cent. `CN(C)CCn1c(=O)c2ccc(NCCNCCO)c3c(=O)c4ccccc4n(c1=O)c23.Cl`: the T/C in the data set on Mus musculus [4] is 189%; in the data set with Mus musculus [5], 167%; with Mus musculus [7], 233%; with Mus musculus [8], 70%; with Mus musculus [10], 244%. Further, the EC50 in the data set with LoVo [1] amounted to 30 nM; in the data set on L1210, 4.5 nM; with LoVo [3], 230 nM. Moreover, the Toxicity in the data set listed under Mus musculus [6] is 0; in the data set listed under Mus musculus [9] it was 6. Besides, the Resistance index in data set [2] is on record as 7.7.
On to `CN(C)CCn1c(=O)c2ccc(Cl)c3c(=O)c4ccccc4n(c1=O)c23.Cl`, for which the values for the EC50 in the data set with LoVo [1], in the data set on L1210 and with LoVo [3] were 1200 nM, 500 nM and 1400 nM, respectively. In [2], the Resistance index worked out at 1.2.
On the same counts, the results for `CN(C)CCCNc1ccc2c(=O)n(CCN(C)C)c(=O)n3c4ccccc4c(=O)c1c23.Cl` are 190 nM, 63 nM, 160 nM and 0.8.
With `CN(C)CCNc1ccc2c(=O)n(CCN(C)C)c(=O)n3c4ccccc4c(=O)c1c23.Cl`, the T/C is listed as 166% in the data set on Mus musculus [4]; 100% in the data set with Mus musculus [5]; 222% in the data set with Mus musculus [7]; 70% in the data set on Mus musculus [8]; 222% in the data set with Mus musculus [10]. Besides, the Toxicity in the data set filed under Mus musculus [6] is on record as 0; in the data set listed under Mus musculus [11] it was 1; in the data set listed under Mus musculus [9], 6. The response in the data set on L1210 was half-maximal at 2.2 nM (EC50).
